Measured values published in ChEMBL document CHEMBL1155233, “Structure mechanism insights and the role of nitric oxide donation guide the development of oxadiazole-2-oxides as therapeutic agents against schistosomiasis” (J Med Chem, 2009).
Calls of active or inactive are those of the source. The calls are words filed in the database; no cut-off is given here.

Assays:
Schistosoma mansoni [1] = experiment: Antischistosomal activity against Schistosoma mansoni assessed as parasite killing after 2 hrs; type: functional, organism-based
Outline: (§1)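 Cultured ex vivo worms were exposed to 10 μM compound. Worm effects were scored by visual examination at time points over a 72 h time-course.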

Schistosoma mansoni [2] = experiment: Antischistosomal activity against Schistosoma mansoni assessed as parasite killing after 4 hrs; type: functional; outline: as §1
Schistosoma mansoni [3] = experiment: Antischistosomal activity against Schistosoma mansoni assessed as induction of parasite mortality after 8 hrs; type: functional; parameters: concentration or dose not given beside the values; outline: as §1
Schistosoma mansoni [4] = experiment: Antischistosomal activity against Schistosoma mansoni assessed as induction of parasite mortality after 16 hrs; type: functional; parameters: concentration or dose not given beside the values; outline: as §1
Schistosoma mansoni [5] = experiment: Antischistosomal activity against Schistosoma mansoni assessed as induction of parasite mortality after 24 hrs; type: functional; parameters: concentration or dose not given beside the values; outline: as §1
Schistosoma mansoni [6] = experiment: Antischistosomal activity against Schistosoma mansoni assessed as induction of parasite mortality after 48 hrs; type: functional; parameters: concentration or dose not given beside the values; outline: as §1
Schistosoma mansoni [7] = experiment: Antischistosomal activity against Schistosoma mansoni assessed as induction of parasite mortality after 72 hrs; type: functional; parameters: concentration or dose not given beside the values; outline: as §1
[8] = Induction of nitric oxide release at 10 uM in presence of Schistosoma mansoni recombinant TGR; type: functional
[9] = Induction of nitric oxide release at 10 uM in presence of Schistosoma mansoni recombinant TGR and NADPH; type: functional
[10] = Induction of nitric oxide release at 10 uM in presence of cysteine; type: physicochemical
[11] = molecular target: T1, Glutathione reductase, mitochondrial (Homo sapiens, UniProt P00390); experiment: Inhibition of human recombinant GR after 15 mins in presence of NADPH
T1 sequence (P00390 whole entry): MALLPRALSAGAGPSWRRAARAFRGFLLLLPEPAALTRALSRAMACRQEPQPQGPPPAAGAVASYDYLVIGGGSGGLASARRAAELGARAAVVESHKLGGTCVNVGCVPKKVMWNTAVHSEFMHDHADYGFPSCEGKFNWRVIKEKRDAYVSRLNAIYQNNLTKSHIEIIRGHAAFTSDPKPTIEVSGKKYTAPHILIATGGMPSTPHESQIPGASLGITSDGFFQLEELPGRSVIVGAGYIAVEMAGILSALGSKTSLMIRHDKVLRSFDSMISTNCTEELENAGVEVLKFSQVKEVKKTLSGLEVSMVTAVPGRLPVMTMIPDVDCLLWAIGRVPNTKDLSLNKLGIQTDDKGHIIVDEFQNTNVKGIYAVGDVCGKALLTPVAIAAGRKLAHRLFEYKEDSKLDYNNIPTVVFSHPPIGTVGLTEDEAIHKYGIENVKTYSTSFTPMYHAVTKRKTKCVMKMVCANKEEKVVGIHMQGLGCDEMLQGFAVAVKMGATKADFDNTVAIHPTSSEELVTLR

[12] = molecular target: T2, Thioredoxin reductase 1, cytoplasmic (Rattus norvegicus, UniProt O89049); experiment: Inhibition of rat recombinant TrxR1 after 10 mins
T2 sequence (O89049 whole entry): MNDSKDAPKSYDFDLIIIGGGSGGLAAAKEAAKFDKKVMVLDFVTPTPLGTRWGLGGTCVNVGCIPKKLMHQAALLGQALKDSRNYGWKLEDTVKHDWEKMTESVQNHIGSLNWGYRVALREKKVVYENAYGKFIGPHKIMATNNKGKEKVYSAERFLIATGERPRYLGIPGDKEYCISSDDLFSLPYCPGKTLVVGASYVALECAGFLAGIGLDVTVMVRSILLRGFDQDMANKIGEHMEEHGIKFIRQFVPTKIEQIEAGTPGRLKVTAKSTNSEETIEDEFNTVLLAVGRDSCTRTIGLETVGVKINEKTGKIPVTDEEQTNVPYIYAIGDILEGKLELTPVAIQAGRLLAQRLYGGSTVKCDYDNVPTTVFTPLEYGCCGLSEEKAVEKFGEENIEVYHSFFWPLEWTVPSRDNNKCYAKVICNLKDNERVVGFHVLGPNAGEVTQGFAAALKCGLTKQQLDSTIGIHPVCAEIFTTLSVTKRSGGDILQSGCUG

[13] = Reactivity with cysteine at 0.1 mM in 0.1M phosphate buffer assessed as amount of compound unreacted by HPLC
[14] = Metabolic stability in human liver microsomes assessed as compound remaining over 60 mins in absence of NADPH; type: ADME, Microsome; conditions: read-out: Stability
[15] = molecular target: T3, Thioredoxin glutathione reductase (Schistosoma mansoni, UniProt Q962Y6); experiment: Inhibition of Schistosoma mansoni TGR
T3 sequence (Q962Y6 whole entry): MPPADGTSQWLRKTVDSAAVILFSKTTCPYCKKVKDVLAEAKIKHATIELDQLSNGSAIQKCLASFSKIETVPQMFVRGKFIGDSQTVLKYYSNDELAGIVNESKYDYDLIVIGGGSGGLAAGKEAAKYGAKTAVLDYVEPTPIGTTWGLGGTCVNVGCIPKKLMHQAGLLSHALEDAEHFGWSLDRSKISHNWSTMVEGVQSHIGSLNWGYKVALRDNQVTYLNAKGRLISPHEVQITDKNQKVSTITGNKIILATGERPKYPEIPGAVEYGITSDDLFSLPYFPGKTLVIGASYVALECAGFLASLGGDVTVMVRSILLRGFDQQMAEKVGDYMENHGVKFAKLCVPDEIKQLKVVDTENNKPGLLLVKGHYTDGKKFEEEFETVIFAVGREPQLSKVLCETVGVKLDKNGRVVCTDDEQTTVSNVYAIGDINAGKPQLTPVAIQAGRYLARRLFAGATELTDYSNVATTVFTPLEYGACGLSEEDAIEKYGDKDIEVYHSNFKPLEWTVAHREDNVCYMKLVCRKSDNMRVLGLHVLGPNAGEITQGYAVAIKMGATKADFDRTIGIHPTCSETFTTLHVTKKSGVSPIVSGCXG

Schistosoma mansoni [16] = experiment: Antischistosomal activity against Schistosoma mansoni assessed as induction of parasite sluggish movement after 16 hrs; type: functional, organism-based; outline: as §1

| Structure (SMILES) | Activity (Schistosoma mansoni [1]) | Activity (Schistosoma mansoni [2]) | Activity (Schistosoma mansoni [3]) | Activity (Schistosoma mansoni [4]) | Activity (Schistosoma mansoni [5]) | Activity (Schistosoma mansoni [6]) | Activity (Schistosoma mansoni [7]) | Activity [8] | Activity [9] | Activity [10] | IC50 [11] | IC50 [12] | Activity [13] | remaining at 1 h [14] | IC50 [15] | Activity (Schistosoma mansoni [16]) |
| --- | --- | --- | --- | --- | --- | --- | --- | --- | --- | --- | --- | --- | --- | --- | --- | --- |
| N#Cc1c(-c2ccc(F)cc2)no[n+]1[O-] | inactive | inactive | 5% | 15% | 72% | 100% | 100% | < 1% | 13% | 50% | > 50 µM | 300 µM |  |  |  |  |
| N#Cc1no[n+]([O-])c1-c1ccccc1 |  |  |  |  |  |  |  | < 1% | 5% | 10% |  |  | Active |  |  |  |
| N#Cc1c(-c2csc(-c3no[n+]([O-])c3C#N)c2)no[n+]1[O-] | inactive |  |  |  |  |  |  |  |  |  |  |  |  | 52% |  |  |
| N#Cc1c(C(=O)c2cccs2)no[n+]1[O-] | inactive | inactive | inactive | inactive | inactive | inactive | inactive |  |  |  |  |  | Active |  | 0.063 µM |  |
| N#Cc1c(-c2ccc(Cl)cc2)no[n+]1[O-] | inactive | inactive | inactive |  | 42% | 60% | 100% | 2% | 16% | 61% | > 50 µM | > 400 µM |  |  |  | Active |
| N#Cc1c(-c2cccc(Br)c2)no[n+]1[O-] | inactive | inactive | 20% | 39% | 100% | 100% | 100% | 2% | 19% | 70% | > 50 µM | 150 µM |  |  |  |  |
| N#Cc1nonc1-c1ccccc1 |  |  |  |  |  |  |  | < 1% | 3% | 7% |  |  |  |  |  |  |
| N#Cc1c(-c2cccc(C(F)(F)F)c2)no[n+]1[O-] | inactive | inactive | 7% | 25% | 54% | 100% | 100% | 2% | 20% | 78% | > 50 µM | 250 µM |  |  |  |  |
| [O-][n+]1onc(-c2ccccc2)c1CO |  |  |  |  |  |  |  |  |  |  | > 50 µM | > 400 µM |  |  |  |  |
| COc1cc(-c2no[n+]([O-])c2C#N)cc(OC)c1OC | inactive | inactive | 7% |  | 40% | 70% | 75% | < 1% | 8% | 20% | > 50 µM | 150 µM |  |  |  | Active |
